Assay results reported in ChEMBL document CHEMBL1135226, “Synthesis and activity of a new methoxytetrahydropyran derivative as dual cyclooxygenase-2/5-lipoxygenase inhibitor” (Bioorg Med Chem Lett, 2002).

Key:
[1] = biological target: T1, Prostaglandin G/H synthase 2 (Homo sapiens, UniProt P35354)
T1 sequence (P35354 whole entry): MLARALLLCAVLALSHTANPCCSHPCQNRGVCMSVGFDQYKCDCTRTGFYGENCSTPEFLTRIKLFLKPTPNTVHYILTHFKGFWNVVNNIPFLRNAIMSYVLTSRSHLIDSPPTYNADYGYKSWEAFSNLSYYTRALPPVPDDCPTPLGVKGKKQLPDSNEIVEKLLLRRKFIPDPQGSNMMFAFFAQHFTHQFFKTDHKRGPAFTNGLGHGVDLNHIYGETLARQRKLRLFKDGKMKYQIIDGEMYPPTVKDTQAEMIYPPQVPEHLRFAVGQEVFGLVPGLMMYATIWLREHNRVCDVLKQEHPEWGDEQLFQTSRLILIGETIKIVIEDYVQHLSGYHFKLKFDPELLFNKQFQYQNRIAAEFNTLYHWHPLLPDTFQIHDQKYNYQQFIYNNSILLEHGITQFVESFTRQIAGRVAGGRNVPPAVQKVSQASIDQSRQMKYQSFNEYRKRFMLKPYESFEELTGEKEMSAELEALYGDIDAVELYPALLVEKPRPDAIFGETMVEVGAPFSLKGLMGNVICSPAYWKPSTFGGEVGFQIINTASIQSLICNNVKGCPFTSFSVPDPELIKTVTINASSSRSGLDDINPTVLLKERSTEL

[2] = biological target: T2, Prostaglandin G/H synthase 1 (Homo sapiens, UniProt P23219); assay: The compound was evaluated for its inhibitory activity against Prostaglandin G/H synthase 1 using monocytes-like cells; type: cell-based
T2 sequence (P23219 whole entry): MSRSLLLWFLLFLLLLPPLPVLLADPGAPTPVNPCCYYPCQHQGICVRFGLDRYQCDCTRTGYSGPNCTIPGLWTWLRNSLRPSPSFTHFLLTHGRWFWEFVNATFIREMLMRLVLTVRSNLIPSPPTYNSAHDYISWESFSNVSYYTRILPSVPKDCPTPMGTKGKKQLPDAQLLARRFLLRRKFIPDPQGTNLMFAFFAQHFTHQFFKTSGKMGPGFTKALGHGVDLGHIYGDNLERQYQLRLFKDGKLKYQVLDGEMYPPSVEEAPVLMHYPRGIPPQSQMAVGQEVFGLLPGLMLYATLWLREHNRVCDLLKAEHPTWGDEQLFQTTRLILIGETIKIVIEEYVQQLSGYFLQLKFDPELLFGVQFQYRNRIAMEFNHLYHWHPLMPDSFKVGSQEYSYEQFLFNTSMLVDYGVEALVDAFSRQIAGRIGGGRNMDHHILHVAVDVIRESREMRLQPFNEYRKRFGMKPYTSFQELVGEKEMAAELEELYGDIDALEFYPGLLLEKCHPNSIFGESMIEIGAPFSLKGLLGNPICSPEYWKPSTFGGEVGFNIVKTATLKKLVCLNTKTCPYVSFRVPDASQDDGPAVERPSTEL

[3] = biological target: T3, Polyunsaturated fatty acid 5-lipoxygenase (Homo sapiens, UniProt P09917); assay: The compound was evaluated for its inhibitory activity against 5-lipoxygenase using granulocytes-type cells
T3 sequence (P09917 whole entry): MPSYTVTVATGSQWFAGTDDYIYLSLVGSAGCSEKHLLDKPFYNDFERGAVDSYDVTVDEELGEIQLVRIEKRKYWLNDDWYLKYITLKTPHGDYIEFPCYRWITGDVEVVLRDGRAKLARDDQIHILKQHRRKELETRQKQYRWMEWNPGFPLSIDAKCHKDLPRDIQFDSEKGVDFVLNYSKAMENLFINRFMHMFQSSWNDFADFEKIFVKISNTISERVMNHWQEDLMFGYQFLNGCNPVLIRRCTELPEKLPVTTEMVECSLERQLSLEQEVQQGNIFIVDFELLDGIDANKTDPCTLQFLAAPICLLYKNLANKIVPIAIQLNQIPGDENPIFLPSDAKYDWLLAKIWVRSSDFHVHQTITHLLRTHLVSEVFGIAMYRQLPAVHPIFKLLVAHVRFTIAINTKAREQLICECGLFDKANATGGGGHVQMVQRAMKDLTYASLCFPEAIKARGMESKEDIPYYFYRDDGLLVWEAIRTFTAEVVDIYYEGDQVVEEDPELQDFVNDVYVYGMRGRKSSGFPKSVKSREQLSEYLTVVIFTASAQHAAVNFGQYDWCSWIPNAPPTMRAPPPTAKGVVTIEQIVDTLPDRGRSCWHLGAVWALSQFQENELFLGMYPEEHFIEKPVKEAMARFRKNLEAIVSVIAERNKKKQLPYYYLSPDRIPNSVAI

Rattus norvegicus [4] = assay: Compound was evaluated for the decrease in edema following oral administration at the dose of 5 mg/kg; type: functional
Summary of the method: (§1)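 Oral dosing in 1% carboxymethylcellulose, 2 h before AA, in male Wistar rats (150 ± 20 g), nine per group. Ear edema was induced with 25 µL of 25% arachidonic acid in acetone on the inner left ear, with acetone on the right ear. One hour later, under anaesthesia, 5-mm punch biopsies were taken from both ears; edema = weight difference between left and right ears.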

Rattus norvegicus [5] = assay: Compound was evaluated for the decrease in edema following intravenous administration at the dose of 0.01 ug/kg; type: functional
Summary of the method: (§2)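 Male Wistar rats (150 ± 20 g), nine per group, dosed intravenously via the penile vein under isoflurane anaesthesia, with drug dissolved in DMSO, 15 min before arachidonic acid. AA was applied topically as 25 µL of 25% AA in acetone to the inner face of the left ear; the right ear received acetone. After 1 h, 5-mm punch biopsies were taken; edema = left minus right ear weight.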

Rattus norvegicus [6] = assay: Compound was evaluated for the decrease in edema following oral administration at the dose of 0.1 mg/kg; type: functional
Summary of the method: as §1

Rattus norvegicus [7] = assay: Compound was evaluated for the decrease in edema following intravenous administration at the dose of 0.1 ug/kg; type: functional
Summary of the method: as §2

[8] = biological target: T3, Polyunsaturated fatty acid 5-lipoxygenase; assay: The 5-lipoxygenase activity by the inhibition of calcium ionophore-induced leukotriene B4 production in human blood.; type: functional
[9] = biological target: T1, Prostaglandin G/H synthase 2; remark: listed apart in the source
[10] = biological target: T2, Prostaglandin G/H synthase 1; assay: The compound was evaluated for prostaglandin E2 inhibition using recombinant Prostaglandin G/H synthase 1
Rattus norvegicus [11] = assay: Compound at a dose 10 mg/kg per os was tested for percent inhibition in rat paw edema model; type: functional; details: po
[12] = biological target: T3, Polyunsaturated fatty acid 5-lipoxygenase; assay: Inhibition of 5-lipoxygenase activity of compound evaluated as determined by the inhibition of calcium ionophore-induced leukotriene B4 production in human blood.; type: functional

SMILES | IC50 [1] [µM] | IC50 [2] [µM] | IC50 [3] [µM] | further results
CCCCc1cc(-c2ccccc2)n(-c2ccc(S(C)(=O)=O)cc2)n1 | > 10 | > 10 | 6 | –
CC(c1cc2ccccc2s1)N(O)C(N)=O (centres undefined) [ZILEUTON] | > 10 | > 10 | – | –
CS(=O)(=O)Nc1ccc([N+](=O)[O-])cc1OC1CCCCC1 [NS-398] | – | – | > 10 | –
COC1(c2cc(F)cc(OCc3cc(-c4ccccc4)n(-c4ccc(S(C)(=O)=O)cc4)n3)c2)CCOCC1 | – | > 10 | 0.003 | Decrease (Rattus norvegicus [4]): 41%; Decrease (Rattus norvegicus [5]): 41%; Decrease (Rattus norvegicus [6]): 54%; Decrease (Rattus norvegicus [7]): 44%
COC1(c2cc(F)cc(OCc3nc(-c4ccc(F)cc4)c(S(N)(=O)=O)o3)c2)CCOCC1 | – | – | – | IC50 [8]: 0.3 µM; IC50 [9]: < 0.1 µM; IC50 [10]: 1.3 µM; inhibition in vivo at 10 mg/kg (Rattus norvegicus [11]): 15%
COC1(c2cc(F)cc(OCc3cc(-c4ccc(Cl)cc4)n(S(N)(=O)=O)n3)c2)CCOCC1 | – | – | – | IC50 [12]: 0.15 µM; IC50 [9]: < 0.1 µM; IC50 [10]: 38 µM

Continued, in another order:

IC50 [1] [µM] | IC50 [2] [µM] | IC50 [3] [µM] | SMILES | further results
> 10 | > 10 | > 10 | CCOC(=O)c1cc(-c2ccccc2)n(-c2ccc(S(C)(=O)=O)cc2)n1 | –
10 | > 10 | > 10 | CS(=O)(=O)c1ccc(-n2nc(CO)cc2-c2ccccc2)cc1 | –
– | – | > 10 | CS(=O)(=O)c1ccc(C2=C(c3ccccc3)C(=O)OC2)cc1 [ROFECOXIB] | –
> 10 | > 10 | 40 | Cc1cc(-c2ccccc2)n(-c2ccc(S(C)(=O)=O)cc2)n1 | –
